Values joined by “and” are separate entries in the source; they are usually repeats but may differ in a detail not shown here. Identical values can stand only once. Like-named read-outs stand apart in the source and are kept apart here.
Assays:
[1] = type: in vivo, human; details: for AUC0‐t, mean ± SD: fasted, plasma to 48 h
In short: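 Healthy adults, cohorts A–E (n = 6 each), single oral tablet dose (25–400 mg) with 8 oz water after ≥10 h fast plus 4 h more. Potassium-EDTA plasma sampled predose and 0.5–48 h, stored −70°C ≤62 days, solid-supported liquid-liquid extraction. AUC0-t by trapezoidal method; AUC0-∞ = AUC0-t + Clast/λ. BQL values taken as zero. Power-model dose proportionality with 95% CI.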

Multiple‐dose = type: in vivo, human; details: for AUCτ, mean ± SD: after last of 9 multiple doses; for Cmax / Tmax: human, plasma, oral
In short: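 After the single dose, the same subjects took the assigned dose twice daily, 9 doses, with only a morning dose on the final day. Morning doses were fasted; evening doses were taken without regard to meals. Plasma was sampled predose on days 3–7 (A–D) or 4–8 (E), then 0.5–12 h postdose. AUCτ by trapezoidal method; fluctuation 100*(Cmax−Cmin)/Cavg; accumulation as AUCτ/AUC0-t.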

Safety/tolerability = type: in vivo, human
In short: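 Open-label oral dose escalation. Cohorts A–E received 10 doses (1 single, then 9 twice daily). Cohort F (n = 6) took titrated twice-daily doses of 100–800 mg/day on days 1–14, up to 28 doses, and was assessed for safety only. Vital signs were taken at screening, baseline and each study day, with a 12-lead ECG at screening. AEs were recorded when reported.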

[2] = test system: cytochrome P450 (CYP) 2C9; details: cited from earlier work
[3] = test system: hypokalemic PP and hyperkalemic PP; details: doses from approximately 100 to 200 mg/day, versus placebo; cited from earlier work
[4] = Cohort A 25 mg single oral dose (n = 6)
[5] = Cohort B 50 mg single oral dose (n = 6)
[6] = Cohort C 100 mg single oral dose (n = 6)
[7] = Cohort D 200 mg single oral dose (n = 6)
[8] = Cohort E 400 mg single oral dose (n = 6)
[9] = Cohort A (n = 6): 1 × 25 mg then 9 × 25 mg BID
[10] = Cohort B (n = 6): 1 × 50 mg then 9 × 50 mg BID
[11] = Cohort C (n = 6): 1 × 100 mg then 9 × 100 mg BID
[12] = Cohort D (n = 6): 1 × 200 mg then 9 × 200 mg BID
[13] = Cohort E (n = 6): 1 × 400 mg then 9 × 400 mg BID
[14] = Cohort F (n = 6): dose titration 50 to 400 mg BID, up to 28 doses

NS(=O)(=O)c1cc(Cl)c(Cl)c(S(N)(=O)=O)c1 [dichlorphenamide]
AUC0‐∞, mean ± SD [1, 4]: 5908 ± 3959 ng˙h/mL | AUC0‐t, mean ± SD [1, 4]: 2327 ± 731 ng˙;h/mL | AUC0‐∞, mean ± SD [1, 5]: 14,734 ± 4555 ng˙h/mL | AUC0‐t, mean ± SD [1, 5]: 7897 ± 2055 ng˙;h/mL | AUC0‐∞, mean ± SD [1, 6]: 28,901 ± 13,317 ng˙h/mL | AUC0‐t, mean ± SD [1, 6]: 19,119 ± 7317 ng˙;h/mL | AUC0‐∞, mean ± SD [1, 7]: 66,456 ± 26,211 ng˙h/mL | AUC0‐t, mean ± SD [1, 7]: 38,132 ± 8249 ng˙;h/mL | AUC0‐∞, mean ± SD [1, 8]: 142,007 ± 16,279 ng˙h/mL | AUC0‐t, mean ± SD [1, 8]: 88,243 ± 12,616 ng˙;h/mL | half-life ([1]; human, plasma, oral): 32 to 68 h | Tmax ([1]; human, plasma, oral, Median Tmax, range across doses, single doses 25–400 mg): 1.5 to 3 h | Cmax ([1]; human, plasma, po, 25 mg): 298 ± 77 ng/mL | half-life ([1]; human, plasma, po, 25 mg): 68.4 ± 35 h | Cmax ([1]; human, plasma, po, 50 mg): 709 ± 490 ng/mL | half-life ([1]; human, plasma, po, 50 mg): 51.4 ± 24 h | Cmax ([1]; human, plasma, po, 100 mg): 1510 ± 909 ng/mL | half-life ([1]; human, plasma, po, 100 mg): 31.9 ± 11 h | Cmax ([1]; human, plasma, po, 200 mg): 3030 ± 1210 ng/mL | half-life ([1]; human, plasma, po, 200 mg): 41 ± 17 h | Cmax ([1]; human, plasma, po, 400 mg): 6320 ± 1280 ng/mL | half-life ([1]; human, plasma, po, 400 mg): 38.6 ± 8 h | Slope for LnAUC0‐t (dose proportionality, power model), with 95%CI ([1]; single doses 25–400 mg): 1.29 (95%CI, 1.18‐1.40) | Slope for LnCmax (dose proportionality, power model), with 95%CI ([1]; single doses 25–400 mg): 1.11 (95%CI, 0.97‐1.26) | Cavg, mean ± SD (Multiple‐dose; Cohort A 25 mg BID (n = 5)): 837 ± 274 ng/mL | AUCτ, mean ± SD (Multiple‐dose; Cohort A 25 mg BID (n = 5)): 10,038 ± 3283 ng˙h/mL | Cavg, mean ± SD (Multiple‐dose; Cohort B 50 mg BID (n = 6)): 1527 ± 549 ng/mL | AUCτ, mean ± SD (Multiple‐dose; Cohort B 50 mg BID (n = 6)): 18,329 ± 6593 ng˙h/mL | Cavg, mean ± SD (Multiple‐dose; Cohort C 100 mg BID (n = 6)): 3122 ± 1108 ng/mL | AUCτ, mean ± SD (Multiple‐dose; Cohort C 100 mg BID (n = 6)): 37,468 ± 13,298 ng˙h/mL | Cavg, mean ± SD (Multiple‐dose; Cohort D 200 mg BID (n = 5)): 7080 ± 2854 ng/mL | AUCτ, mean ± SD (Multiple‐dose; Cohort D 200 mg BID (n = 5)): 84,960 ± 34,245 ng˙h/mL | Cavg, mean ± SD (Multiple‐dose; Cohort E 400 mg BID (n = 3)): 17,298 ± 5219 ng/mL | AUCτ, mean ± SD (Multiple‐dose; Cohort E 400 mg BID (n = 3)): 207,577 ± 62,626 ng˙h/mL | Cmax (Multiple‐dose; 25 mg): 1150 ± 239 ng/mL | Tmax (Multiple‐dose; 25 mg): 2 h | Cmax (Multiple‐dose; 50 mg): 2220 ± 959 ng/mL | Tmax (Multiple‐dose; 50 mg): 3 h | Cmax (Multiple‐dose; 100 mg): 4870 ± 1890 ng/mL | Tmax (Multiple‐dose; 100 mg): 1.5 h | Cmax (Multiple‐dose; 200 mg): 10700 ng/mL | Tmax (Multiple‐dose; 200 mg): 2 h | Cmax (Multiple‐dose; 400 mg): 26600 ng/mL | Tmax (Multiple‐dose; 400 mg): 1 h | Slope for LnAUCτ (dose proportionality, power model), with 95%CI (Multiple‐dose; multiple doses 25–400 mg BID): 1.09 (95%CI, 0.92–1.26) | Slope for LnCmax (dose proportionality, power model), with 95%CI (Multiple‐dose; multiple doses 25–400 mg BID): 1.13 (95%CI, 0.95–1.31) | Accumulation ratios of AUCτ/AUC0‐t (Multiple‐dose; multiple‐ versus single‐dose phase): greater than 1 | Tolerability for extended use (Safety/tolerability; 800 mg total daily dose, short‐term study): intolerable for extended use | Blood potassium decreased, TEAE of any severity, subjects (Safety/tolerability; [9]): 0 | Dizziness, TEAE of any severity, subjects (Safety/tolerability; [9]): 0 | Dysgeusia, TEAE of any severity, subjects (Safety/tolerability; [9]): 0 | Dyspnea, TEAE of any severity, subjects (Safety/tolerability; [9]): 0 | Oral paresthesia, TEAE of any severity, subjects (Safety/tolerability; [9]): 0 | Paresthesia, TEAE of any severity, subjects (Safety/tolerability; [9]): 0 | Subjects discontinuing due to TEAE (Safety/tolerability; [9]): 0 n (%) | Subjects reporting at least 1 TEAE (Safety/tolerability; [9]): 1 (16.7) n (%) | Subjects reporting at least 1 serious TEAE (Safety/tolerability; [9]): 0 n (%) | Total TEAEs reported (Safety/tolerability; [9]): 1 | Treatment‐related AEs reported (Safety/tolerability; [9]): 0 | Blood potassium decreased, TEAE of any severity, subjects (Safety/tolerability; [10]): 0 | Dizziness, TEAE of any severity, subjects (Safety/tolerability; [10]): 0 | Dysgeusia, TEAE of any severity, subjects (Safety/tolerability; [10]): 0 | Dyspnea, TEAE of any severity, subjects (Safety/tolerability; [10]): 0 | Oral paresthesia, TEAE of any severity, subjects (Safety/tolerability; [10]): 0 | Paresthesia, TEAE of any severity, subjects (Safety/tolerability; [10]): 0 | Subjects discontinuing due to TEAE (Safety/tolerability; [10]): 0 n (%) | Subjects reporting at least 1 TEAE (Safety/tolerability; [10]): 1 (16.7) n (%) | Subjects reporting at least 1 serious TEAE (Safety/tolerability; [10]): 0 n (%) | Total TEAEs reported (Safety/tolerability; [10]): 3 | Treatment‐related AEs reported (Safety/tolerability; [10]): 2 | Blood potassium decreased, TEAE of any severity, subjects (Safety/tolerability; [11]): 1 (16.7) | Dizziness, TEAE of any severity, subjects (Safety/tolerability; [11]): 0 | Dysgeusia, TEAE of any severity, subjects (Safety/tolerability; [11]): 0 | Dyspnea, TEAE of any severity, subjects (Safety/tolerability; [11]): 0 | Oral paresthesia, TEAE of any severity, subjects (Safety/tolerability; [11]): 0 | Paresthesia, TEAE of any severity, subjects (Safety/tolerability; [11]): 2 (33.3) | Subjects discontinuing due to TEAE (Safety/tolerability; [11]): 0 n (%) | Subjects reporting at least 1 TEAE (Safety/tolerability; [11]): 4 (66.7) n (%) | Subjects reporting at least 1 serious TEAE (Safety/tolerability; [11]): 0 n (%) | Total TEAEs reported (Safety/tolerability; [11]): 16 | Treatment‐related AEs reported (Safety/tolerability; [11]): 14 | Blood potassium decreased, TEAE of any severity, subjects (Safety/tolerability; [12]): 0 | Dizziness, TEAE of any severity, subjects (Safety/tolerability; [12]): 4 (66.7) | Dysgeusia, TEAE of any severity, subjects (Safety/tolerability; [12]): 3 (50.0) | Dyspnea, TEAE of any severity, subjects (Safety/tolerability; [12]): 3 (50.0) | Oral paresthesia, TEAE of any severity, subjects (Safety/tolerability; [12]): 1 (16.7) | Paresthesia, TEAE of any severity, subjects (Safety/tolerability; [12]): 2 (33.3) | Subjects discontinuing due to TEAE (Safety/tolerability; [12]): 1 n (%) and 1 (16.7) n (%) | Subjects reporting at least 1 TEAE (Safety/tolerability; [12]): 6 (100) n (%) | Subjects reporting at least 1 serious TEAE (Safety/tolerability; [12]): 0 n (%) | Total TEAEs reported (Safety/tolerability; [12]): 36 | Treatment‐related AEs reported (Safety/tolerability; [12]): 33 | Blood potassium decreased, TEAE of any severity, subjects (Safety/tolerability; [13]): 1 (16.7) | Dizziness, TEAE of any severity, subjects (Safety/tolerability; [13]): 3 (50.0) | Dysgeusia, TEAE of any severity, subjects (Safety/tolerability; [13]): 1 (16.7) | Dyspnea, TEAE of any severity, subjects (Safety/tolerability; [13]): 1 (16.7) | Oral paresthesia, TEAE of any severity, subjects (Safety/tolerability; [13]): 1 (16.7) | Paresthesia, TEAE of any severity, subjects (Safety/tolerability; [13]): 4 (66.7) | Subjects discontinuing due to TEAE (Safety/tolerability; [13]): 3 n (%) and 3 (50.0) n (%) | Subjects reporting at least 1 TEAE (Safety/tolerability; [13]): 6 (100) n (%) | Subjects reporting at least 1 moderate TEAE (Safety/tolerability; [13]): 1 (16.7) n (%) | Subjects reporting at least 1 serious TEAE (Safety/tolerability; [13]): 0 n (%) | Total TEAEs reported (Safety/tolerability; [13]): 42 | Treatment‐related AEs reported (Safety/tolerability; [13]): 39 | Dizziness, TEAE of any severity, subjects (Safety/tolerability; [14]): 0 | Dysgeusia, TEAE of any severity, subjects (Safety/tolerability; [14]): 0 | Dyspnea, TEAE of any severity, subjects (Safety/tolerability; [14]): 1 (16.7) | Oral paresthesia, TEAE of any severity, subjects (Safety/tolerability; [14]): 0 | Paresthesia, TEAE of any severity, subjects (Safety/tolerability; [14]): 2 (33.3) | Subjects discontinuing due to TEAE (Safety/tolerability; [14]): 6 n (%) and 6 (100) n (%) | Subjects reporting at least 1 TEAE (Safety/tolerability; [14]): 6 (100) n (%) | Subjects reporting at least 1 moderate TEAE (Safety/tolerability; [14]): 2 (33.3) n (%) | Subjects reporting at least 1 serious TEAE (Safety/tolerability; [14]): 1 (16.7) n (%) | Total TEAEs reported (Safety/tolerability; [14]): 50 | Treatment‐related AEs reported (Safety/tolerability; [14]): 40 | TEAEs reported as moderate (Safety/tolerability; all cohorts): 7 | Dizziness, number of subjects (Safety/tolerability; all cohorts (N = 36)): 7 subjects | Paresthesia (including oral), number of subjects (Safety/tolerability; all cohorts (N = 36)): 12 subjects | Subjects reporting at least 1 TEAE in gastrointestinal system organ class (Safety/tolerability; all cohorts (N = 36)): 28% | Subjects reporting at least 1 TEAE in nervous system organ class (Safety/tolerability; all cohorts (N = 36)): 50% | Subjects withdrawn/discontinued due to AEs (Safety/tolerability; all cohorts, 36 enrolled): 10 subjects | Changes in vital signs or ECG findings (Safety/tolerability; any subject): No clinically relevant changes | Serum potassium, clinically significant reduction in 1 subject (Safety/tolerability; cohort C, poststudy): 2.8 mmol/L | Serious TEAE of rash requiring brief hospitalization, subjects (Safety/tolerability; cohort F): 1 subject | Subjects with below‐normal serum potassium (Safety/tolerability; cohort F): 5 of 6 | Discontinuations to which hypokalemia contributed (Safety/tolerability; cohort F (all 800 mg/day)): 5 of 6 | Serum potassium, lowest recorded value (Safety/tolerability; cohort F, multiple study time points): 2.8 mmol/L | Subjects with clinically significant reductions in serum potassium (Safety/tolerability; cohorts A through E, poststudy): 2 subjects | Subjects with at least one mild‐to‐moderate AE (Safety/tolerability; cohorts D, E, and F): 100% | Effect on CYP2C9‐mediated 7‐methoxy‐4‐(trifluoromethyl)coumarin (MFC) metabolism [2]: relatively weak activator | Frequency and severity of attacks in primary periodic paralysis [3]: significant reduction

From publication PMC6585844 (Clinical Pharmacology in Drug Development, 2018)
